Screens as filed in PubChem.
Insulin prom act: TRM-6 insulin promoter activation | TRM-6 cells (human fetal islet line), insulin promoter eGFP reporter, imaging; plate-scaled: unstimulated 0, stimulated control 100 | activation, % at 2 µM | 0.81% of 130,000 active;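 active = activation at 2 µM above a set limit, confirmed on inspection of the cell images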;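 also: share of cells whose green reporter signal exceeds an intensity cutoff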
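test system = TRM-6 insulin promoter–eGFP reporter cells | benchmarks = stimulated versus unstimulated wells as plate controls | read-out basis = percent cells above green-intensity threshold, converted to percent activation versus plate controls | detection = fixed-cell fluorescence microscopy, eGFP plus Hoechst | incubation = tamoxifen pre-incubation 15 h overnight, then compound exposure 48 h at 37 °C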
Each line names hits and unclear results; the compound was inactive in the other large screens; [ ] = dose if it differs, or a comment. This excerpt belongs to a sample that is enriched for hits.

Cc1cc(C)n(-c2ccc(C(=O)OCC(=O)c3ccc(Br)s3)cc2)n1	none
COc1cc(/C=C(\C#N)c2nc3ccccc3[nH]2)cc(Br)c1OCc1ccc(F)cc1	none
O=S(=O)(c1ccccc1)N1CC=C(c2ccccc2)CC1	none
CS(=O)(=O)N(CC(=O)NCc1ccco1)c1ccccc1Cl	none
COc1cc(/C=C(\C#N)C(=O)Nc2cc(C(F)(F)F)ccc2Cl)ccc1OCC(=O)Nc1cccc(C(F)(F)F)c1	none
COc1cc(C2NC(=S)NC(C)=C2C(=O)Nc2ccc(C)cc2)ccc1O (centres undefined)	none
O=C(Nc1ccc2c(c1)OCO2)N1CCN(C(=O)C2CCCO2)CC1 (centres undefined)	none
CC1=C(C(=O)OCC2CCCO2)C(c2coc3ccccc3c2=O)C2=C(CCCC2=O)N1 (centres undefined)	none
Cc1ccc(Nc2nc(Oc3ccc(=O)[nH]n3)nc(N(C)C)n2)cc1	none
O=C(NCc1cccnc1)C1c2ccccc2C(=O)N1C1CCCC1 (centres undefined)	none
O=C(NCc1cccnc1)c1nc(-c2ccc(C(F)(F)F)cc2)no1	Insulin prom act 300.0
CC(C)(C)C(=O)COC(=O)CNC(=O)c1ccc(Oc2ccccc2)cc1	none
O=[N+]([O-])/C=C/c1cn(Cc2ccc(Cl)cc2)c2ccccc12	none
O=C(Cc1nc(-c2ccc([N+](=O)[O-])cc2)cs1)Nc1ccccc1	Insulin prom act 193
CSc1ccccc1NC(=O)CN(c1cccc(C)c1)S(C)(=O)=O	none
CCOc1cc(C2NC(=O)NC(C)=C2C(=O)NCc2ccccc2)c(Cl)cc1O (centres undefined)	none
O=C(NCc1ccccn1)c1c(Cl)cccc1Cl	none
COc1ccc(N2CCN(CCNC(=O)C3CCN(S(=O)(=O)c4cccs4)CC3)CC2)cc1	none
O=C1C2C3C=CC(C2C(=O)N1CCCO)C1C2C(=O)N(CCCO)C(=O)C2C31 (centres undefined)	none
Cc1cc(N2CCCCCC2)nc2ccc(F)cc12	none
Cc1ccc(S(=O)(=O)Oc2ccccc2/C=N/NC(N)=S)cc1	Insulin prom act 103
CC(Sc1nc(-c2ccc(F)cc2)cs1)C(=O)Nc1ccc(Cl)cn1 (centres undefined)	none
COc1ccc(-n2c(Cc3cc(=O)[nH]c(=O)[nH]3)nnc2SCC(=O)Nc2cc(C(F)(F)F)ccc2Cl)cc1	Insulin prom act 255
CN(Cc1cn(C)c2ccccc12)C(=S)Nc1cc(F)cc(F)c1	none
Cc1nc2ccccn2c1C(=O)NNS(=O)(=O)c1ccc(C(C)(C)C)cc1	none
CS(=O)(=O)N(CC(=O)NCCC1=CCCCC1)c1ccc2c(c1)OCO2	none
CCOC(=O)c1c(NC(=S)Nc2ccc(Cl)cc2)sc2c1CCN(C)C2	none
O=C(CC1NCCc2ccccc21)Nc1ccccc1 (centres undefined)	none
CCOC(=O)c1cccc(NC(=O)CSc2nnc(-c3cccnc3)n2CC)c1	Insulin prom act 81
O=C(CN1C(=O)NC2(CCCCCC2)C1=O)N1CCN(S(=O)(=O)c2ccc(Cl)cc2)CC1	none
COc1ccc2c(=O)c(N3C(=O)c4ccccc4C3=O)coc2c1	none
CCN=C1SC(CC(=O)NCCc2ccc(OC)c(OC)c2)C(=O)N1CC (centres undefined)	none
COC(=O)C1=C(C)N(c2cccc(C(C)=O)c2)C(=O)C1	Insulin prom act 475
CSC(=NC#N)N1CCN(c2cccc(Cl)c2)CC1	none
CCOC(=O)c1ccc(NC(=O)CSc2ccc(-c3ccncc3)nn2)cc1	none
COC(=O)C1=C(C)N(CCCC(=O)O)C(=O)NC1c1cccs1 (centres undefined)	Insulin prom act 295.0
CCOC(=O)C(NC(=O)c1ccccc1)(OCc1ccc(F)cc1)C(F)(F)F (centres undefined)	none
CCNS(=O)(=O)c1ccc(CCC(=O)NCc2ccccc2)cc1	none
CCOC(=O)/C=c1\s/c(=C\c2ccc3cc(OC)ccc3c2)c(=O)n1CC(=O)NCc1ccc2c(c1)OCO2	Insulin prom act 335
O=C(NNC(=O)[C@@H]1CCCC[C@@H]1C(=O)O)Nc1ccccc1	none
CCN(CC)c1ccc(/C=C(/C#N)C(=O)NCc2ccccc2)o1	none
COc1ccccc1-n1c(COc2ccccc2-c2ccccc2)nnc1SCC(=O)c1c(N)n(C)c(=O)n(C)c1=O	none
O=C(CCSCCc1ccccn1)Nc1ccc(Br)cc1F	none
COc1ccc(S(=O)(=O)n2nc(C)cc2C)c(C)c1C	none
O=C(Nc1nc2ccccc2[nH]1)c1ccc(Br)o1	none
COc1ccc(Br)cc1C(=O)Nc1nnn(C)n1	none
CCOC(=O)c1sc(NC(=O)CCCn2nc([N+](=O)[O-])cc2C)c(C(=O)OCC)c1C	none
O=C(NCc1ccccn1)c1ccc(Br)s1	Insulin prom act 529
CC(C)Oc1ccc(NC(=O)c2ccncc2)cc1	none
Nc1nnc(Cc2ccc(Cl)cc2Cl)s1	Insulin prom act 97
COc1ccc(Nc2nc(Nc3ccc(OC)cc3OC)nc(N3CCN(C)CC3)n2)c(OC)c1	Insulin prom act 316.7
O=C(COC(=O)C1CC(O)CN1C(=O)Oc1ccccc1)c1ccc(Br)cc1 (centres undefined)	none
COc1ccc(-c2nnc(SCCC(=O)O)n2-c2ccccc2)cc1	Insulin prom act 486
Cn1c(=O)c2c(nc(SCC(=O)NCC3CCCO3)n2Cc2ccc(F)cc2)n(C)c1=O (centres undefined)	none
O=C(NCc1cccnc1)c1ccc(NC(=O)c2ccco2)cc1	none
CC(C)(C)C(=O)NCCCc1ccccc1	none
O=C(O)c1ccc(Nc2ncnc3c2cnn3Cc2ccccc2)cc1	none
Nc1c(C(=O)Nc2nccs2)sc2nc(-c3cccs3)cc(C(F)(F)F)c12	Insulin prom act 181.7[may fluoresce]
CCNS(=O)(=O)c1ccc(NC(=O)c2ccccc2OCC)cc1	none
CCCCC(C)n1[nH]c(=O)cc1N (centres undefined)	none
Cc1cc(C)nc(NC(=O)CSc2nc3ccccc3o2)n1	none
CCCCCCCCNC(=O)CCNC(=O)c1ccc(C(C)(C)C)cc1	none
COc1cc(NC(=O)Cc2ccccc2OC)cc(OC)c1	Insulin prom act 435
Cc1c(OCC(=O)OC(C)C)ccc2c3c(c(=O)oc12)CCC3	none
Cc1cccc(C)c1NC(=O)COc1ccc2c(C)c(Cc3ccccc3)c(=O)oc2c1	none
CCC(C)OC(=O)C1=C(C)NC(=O)CC1c1ccccc1OC (centres undefined)	none
CS(=O)(=O)N(CC(=O)Nc1ccccc1C(=O)N1CCOCC1)c1ccccc1	none
CCCN1C(=O)/C(=C/c2ccc(N3CCCC3)c(C)c2)NC1=S	Insulin prom act 92.0
O=C1CC(N2CCN(c3ccccc3)CC2)C(=O)N1c1ccc2c(c1)OCO2 (centres undefined)	none
CC(=O)OCCSc1c(-c2ccccc2)c2cc(Cl)ccc2[nH]c1=O	none
CCn1cnc2sc(C)c(C)c2c1=O	none
Cn1c(=O)c(NC2CCCCC2)c2c3c(cccc31)C(=O)c1ccccc1-2	Insulin prom act 567
Cn1c(CN2CCCC2)nc2cc(NC(=O)COc3ccc([N+](=O)[O-])cc3)ccc21	none
CCN(CC)S(=O)(=O)c1cccc(NC(=O)c2ccc(C#N)cc2)c1	none
COc1cc([N+](=O)[O-])cc2sc(NC(=O)C3CC3)nc12	none
CCOc1cc(C(=O)N/N=C/C2CC=CCC2)cc(OCC)c1OCC (centres undefined)	none
O=c1[nH]c2cc3c(cc2cc1CN(CCCO)Cc1nnnn1Cc1ccc(F)cc1)OCO3	none
COc1ccc2occ(NC(C)=O)c2c1	none
Cc1cc(OCc2nn[nH]n2)c2c(C)c(Cc3ccccc3)c(=O)oc2c1	none
Cc1ccc2nsnc2c1S(=O)(=O)NCc1ccc2c(c1)OCO2	none
O=C(NCc1ccccc1C(F)(F)F)C12CN(Cc3ccccc3)CC1C(c1ccc([N+](=O)[O-])cc1)=NO2 (centres undefined)	none
CC1CN(C(=O)C2CCCC2)C(C)CN1C(=O)C1CCCC1 (centres undefined)	none
O=[N+]([O-])c1ccc(-c2ccc(/C=N/Nc3nc(N4CCCCC4)nc(N4CCCCC4)n3)o2)cc1	Insulin prom act 614.3
Cc1ccc(-c2cc(C(=O)N/N=C/c3c(C)nn(C)c3C)c3ccccc3n2)c(C)c1	none
